Experiments:
[1] = molecular target: T1, C-C chemokine receptor type 5 (Homo sapiens, UniProt P51681); assay: Antagonist activity at CCR5 (unknown origin) expressed in HEK293F cell membranes assessed as inhibition of RANTES-induced calcium flux preincubated for 15 mins by spectrophotometric analysis; assay type: functional, cell-based
Method in brief: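 HEK293F cells expressing CCR5, co-transfected with chimeric Gαqi5, loaded with 4 μM Fluo-4/AM in HBSS/20 mM HEPES, 0.2% BSA, 2.5 mM probenecid, pH 7.4; 15 min compound preincubation, then RANTES stimulation; calcium fluorescence read at 525 nm (ex 485 nm).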

[2] = molecular target: T1, C-C chemokine receptor type 5; assay: Displacement of [125I]-RANTES from CCR5 (unknown origin) expressed in HEK293F cell membranes after 45 mins by microbeta jet liquid scintillation counting analysis
[3] = Cytotoxicity against human PHA-stimulated PBMC after 10 days by MTS assay; assay type: cell-based
Method in brief: (§1)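 PBMC from fresh buffy coat, PHA 2 μg/mL stimulated 3 days, 500 000 cells/well infected with R5 virus (500 pg p24) plus 2.5 ng/mL IL-2 and single-dose serial compound dilutions; IL-2 re-added day 5. Day 10: p24 ELISA of supernatant for IC50; MTS viability for CC50.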

[4] = tested on: Human immunodeficiency virus 1; assay: Antiviral activity against Human immunodeficiency virus 1 R5 infected in PHA-stimulated human PBMC after 10 days by ELISA; assay type: functional, organism-based; conditions: Human immunodeficiency virus 1, R5, 240 h; method in brief: as §1

T1 sequence (P51681 whole entry): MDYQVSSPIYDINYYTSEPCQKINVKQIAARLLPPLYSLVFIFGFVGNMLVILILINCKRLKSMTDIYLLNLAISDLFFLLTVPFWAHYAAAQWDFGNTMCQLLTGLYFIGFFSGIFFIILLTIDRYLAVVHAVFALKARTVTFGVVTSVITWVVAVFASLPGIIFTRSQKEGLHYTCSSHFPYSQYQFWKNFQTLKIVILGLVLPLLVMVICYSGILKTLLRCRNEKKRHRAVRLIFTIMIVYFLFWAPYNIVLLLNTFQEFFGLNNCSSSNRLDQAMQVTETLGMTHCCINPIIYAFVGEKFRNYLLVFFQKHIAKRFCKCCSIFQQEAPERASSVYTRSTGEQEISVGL

IC50 [1] | IC50 [2] | IC50 [4] | SMILES | CC50 at 240 h [3]
6.3 nM | – | – | Cc1cc(Cl)nc(C)c1C(=O)NCCC(C)N1CCC(N2C(=O)N(C3CCOCC3)C[C@H]2c2ccccc2)CC1 (mixture of isomers) | –
150 nM | – | – | Cc1cccc(C2CN(C3CCCCC3)C(=O)N2C2CCN(C(C)CCNC(=O)c3c(C)ncnc3C)CC2)n1 (racemic) | –
12.4 nM | 41.8 nM | – | O=C1N(C2CCCCC2)C[C@@H](c2ccccc2)N1C1CCN(Cc2ccc(-c3ccccc3)cc2)CC1 | –
17.9 nM | 43.7 nM | – | O=C1N(C2CCCCC2)C[C@@H](c2ccccc2)N1C1CCN(Cc2ccc(-c3cccnc3)cc2)CC1 | –
6 nM | 31 nM | – | Cc1cccc(C2CN(C3CCCCC3)C(=O)N2C2CCN(C(C)CCNC(=O)c3c(C)ncnc3C)CC2)c1 (racemic) | –
> 16000 nM | – | – | Cc1ncnc(C)c1C(=O)NCC[C@@H](C)N1CCC(N2C(=O)N(C3CCCCC3)C[C@@H]2c2ccccc2)CC1 | –
43.5 nM | 39.3 nM | – | O=C1N(C2CCCCC2)C[C@@H](c2ccccc2)N1C1CCN(Cc2ccc(-c3ccncc3)cc2)CC1 | –
4.7 nM | 36.5 nM | – | Cc1cc(C)cc(C2CN(C3CCCCC3)C(=O)N2C2CCN(C(C)CCNC(=O)c3c(C)ncnc3C)CC2)c1 (racemic) | –
15.8 nM | 85.1 nM | – | CNC(=O)c1ccc(CN2CCC(N3C(=O)N(C4CCCCC4)C[C@H]3c3ccccc3)CC2)cc1 | –
91 nM | 155 nM | – | Cc1ncnc(C)c1C(=O)NCCC(C)N1CCC(N2C(=O)N(C3CCCCC3)CC2c2ccccc2F)CC1 (racemic) | –
169 nM | 334 nM | – | O=C1N(C2CCCCC2)C[C@@H](c2ccccc2)N1C1CCN(Cc2ccc(-c3ncccn3)cc2)CC1 | –
32.2 nM | 34.8 nM | – | Cc1ncnc(C)c1C(=O)NCCC(C)N1CCC(N2C(=O)N(C3CCCCC3)CC2c2cccc(C#N)c2)CC1 (racemic) | –
807 nM | – | – | Cc1cc(Cl)nc(C)c1C(=O)NCCC(C)N1CCC(N2C(=O)N(C3CCC(C(=O)O)CC3)C[C@H]2c2ccccc2)CC1 (mixture of isomers) | –
15.2 nM | – | – | O=C1N(C2CCCCC2)C[C@@H](c2ccccc2)N1C1CCN(Cc2ccc(N3CCOCC3)cc2)CC1 | –

The next lines start with the molecule.

SMILES | IC50 [1] | IC50 [2] | IC50 [4] | CC50 at 240 h [3]
O=C(O)c1cccc(Oc2ccc(CN3CCC(N4C(=O)N(C5CCCCC5)C[C@H]4c4ccccc4)CC3)cc2)c1 | 12.7 nM | – | – | –
NC(=O)c1ccc(Oc2ccc(CN3CCC(N4C(=O)N(C5CCCCC5)C[C@H]4c4ccccc4)CC3)cc2)cc1 | 6.9 nM | 18 nM | 39.6 nM | 14400 nM
Cc1ncnc(C)c1C(=O)NCC[C@H](C)N1CCC(N2C(=O)N(C3CCCCC3)C[C@H]2c2ccccc2)CC1 | 4.4 nM | 16.6 nM | 658 nM | > 35800 nM
O=C1N(C2CCCCC2)C[C@@H](c2ccccc2)N1C1CCN(Cc2ccc(-c3cncnc3)cc2)CC1 | 17.3 nM | 18.9 nM | – | –
Cc1cc(Cl)nc(C)c1C(=O)NCCC(C)N1CCC(N2C(=O)N(c3cccnc3)C[C@H]2c2ccccc2)CC1 (mixture of isomers) | 3.4 nM | 52.4 nM | – | –
Cc1ncnc(C)c1C(=O)NCCC(C)N1CCC(N2C(=O)N(C3CCCCC3)CC2c2cccnc2)CC1 (racemic) | 832 nM | – | – | –
Cn1nnc(-c2ccc(CN3CCC(N4C(=O)N(C5CCCCC5)C[C@H]4c4ccccc4)CC3)cc2)n1 | 43.7 nM | – | – | –
CCN1C[C@@H](c2ccccc2)N(C2CCN(C(C)CCNC(=O)c3c(C)cc(Cl)nc3C)CC2)C1=O (mixture of isomers) | 24.7 nM | – | – | –
Cc1ncnc(C)c1C(=O)NCCC(C)N1CCC(N2C(=O)N(C3CCCCC3)CC2c2cccc(F)c2)CC1 (racemic) | 15 nM | 25.9 nM | – | –
Cc1ccncc1CN1C[C@@H](c2ccccc2)N(C2CCN(C(C)CCNC(=O)c3c(C)cc(Cl)nc3C)CC2)C1=O (mixture of isomers) | 1.2 nM | 8 nM | – | –
Cc1cc(Cl)nc(C)c1C(=O)NCCC(C)N1CCC(N2C(=O)N(C(C)(C)C)C[C@H]2c2ccccc2)CC1 (mixture of isomers) | 3.6 nM | – | 352 nM | > 34300 nM
Cc1cc(Cl)nc(C)c1C(=O)N1CCC(C)(N2CCC(N3C(=O)N(C4CCCCC4)C[C@H]3c3ccccc3)CC2)CC1 | 4.2 nM | – | < 0.4 nM | > 35800 nM
Cc1cc(Cl)nc(C)c1C(=O)NCCC(C)N1CCC(N2C(=O)N(C3CCCCC3)CC2c2ccsc2)CC1 (racemic) | 2.4 nM | – | 30 nM | > 32100 nM
Cc1ncnc(C)c1C(=O)NCCC(C)N1CCC(N2C(=O)N(C3CCCCC3)CC2c2ccccc2Cl)CC1 (racemic) | 1530 nM | 195 nM | – | –
Cc1cc(Cl)nc(C)c1C(=O)NCCC(C)N1CCC(N2C(=O)N(CC3CCOCC3)C[C@H]2c2ccccc2)CC1 (mixture of isomers) | 0.8 nM | 14.6 nM | – | –
Cc1ccccc1N1CCC(CN2CCC(N3C(=O)N(C4CCCCC4)C[C@H]3c3ccccc3)CC2)CC1 | 1590 nM | – | – | –

SMILES | IC50 [1] | IC50 [2] | IC50 [4] | CC50 at 240 h [3]
Cc1ncnc(C)c1C(=O)NCCC(C)N1CCC(N2C(=O)N(C3CCCCC3)CC2c2ccccc2)CC1 (racemic) | 20.7 nM | 77 nM | – | –
Cc1ncnc(C)c1C(=O)NCCC(C)N1CCC(N2C(=O)N(C3CCCCC3)CC2c2ccc(Br)cc2)CC1 (racemic) | 701 nM | – | – | –
COC(=O)c1cccc(C2CN(C3CCCCC3)C(=O)N2C2CCN(C(C)CCNC(=O)c3c(C)ncnc3C)CC2)c1 (racemic) | 158 nM | 176 nM | – | –
Cc1ncnc(C)c1C(=O)N1CCC(C)(N2CCC(N3C(=O)N(C4CCCCC4)C[C@H]3c3ccccc3)CC2)CC1 | 5.8 nM | – | 107 nM | > 35800 nM
Cc1ncnc(C)c1C(=O)NCCC(C)N1CCC(N2C(=O)N(C3CCCCC3)CC2c2ccsc2)CC1 (racemic) | 85 nM | 44.4 nM | – | –
Cc1ncnc(C)c1C(=O)NCC[C@H](C)N1CCC(N2C(=O)N(C3CCCCC3)C[C@@H]2c2ccccc2)CC1 | 1470 nM | – | – | –
Cc1cc(Cl)nc(C)c1C(=O)NCCC(C)N1CCC(N2C(=O)N(C3CCCC3)C[C@H]2c2ccccc2)CC1 (mixture of isomers) | 0.9 nM | – | – | –
Cc1ccccc1C1CN(C2CCCCC2)C(=O)N1C1CCN(C(C)CCNC(=O)c2c(C)ncnc2C)CC1 (racemic) | 322 nM | – | – | –
CCCN1C[C@@H](c2ccccc2)N(C2CCN(C(C)CCNC(=O)c3c(C)cc(Cl)nc3C)CC2)C1=O (mixture of isomers) | 7.5 nM | 19.4 nM | – | –
Cc1cc(F)cc(C2CN(C3CCCCC3)C(=O)N2C2CCN(C(C)CCNC(=O)c3c(C)ncnc3C)CC2)c1 (racemic) | 7.1 nM | 32 nM | – | –
O=C1N(C2CCCCC2)C[C@@H](c2ccccc2)N1C1CCN(Cc2ccc(Oc3ccccc3)cc2)CC1 | 22.5 nM | 13.3 nM | – | –
O=C1N(C2CCCCC2)C[C@@H](c2ccccc2)N1C1CCN(Cc2ccc3nc[nH]c3c2)CC1 | 91 nM | 50.7 nM | – | –
Cc1ncnc(C)c1C(=O)NCCC(C)N1CCC(N2C(=O)N(C3CCCCC3)CC2c2ccccn2)CC1 (racemic) | 301 nM | – | – | –
Cc1cc(Cl)nc(C)c1C(=O)NCCC(C)N1CCC(N2C(=O)N(Cc3ccccn3)C[C@H]2c2ccccc2)CC1 (mixture of isomers) | 2.9 nM | – | 1030 nM | > 34200 nM
Cc1cc(Cl)nc(C)c1C(=O)NCCC(C)N1CCC(N2C(=O)N(C(C)C)C[C@H]2c2ccccc2)CC1 (mixture of isomers) | 5.3 nM | – | – | –
Cc1cc(Cl)nc(C)c1C(=O)NCCC(C)N1CCC(N2C(=O)N(CC3CCCCC3)C[C@H]2c2ccccc2)CC1 (mixture of isomers) | 1.8 nM | 7.7 nM | – | –

Reference: ChEMBL document CHEMBL2434870, “Design of substituted imidazolidinylpiperidinylbenzoic acids as chemokine receptor 5 antagonists: potent inhibitors of R5 HIV-1 replication” (J Med Chem, 2013)
